Common to all, as to type: functional
Experiment [1] deals with Streptococcus suis. The experiment in a line: Antibacterial activity against Streptococcus suis BB1017 isolate after 24 hrs. Put shortly:
(§1)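 Broth microdilution MIC assay against S. suis collection strain or Spanish/South American swine clinical isolates, incubated at 37°C for 24 h; MIC reported in μg/ml.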

Experiment [2] relates to Streptococcus suis. The experiment in a line: Antibacterial activity against Streptococcus suis ATCC 43765 in presence of 10 ug/ml reserpine after 24 hrs. As to conditions: ATCC 43765, 24 h. In outline:
as §1

Experiment [3] concerns Streptococcus suis. The experiment in a line: Antibacterial activity against Streptococcus suis BB1001 isolate in presence of 10 ug/ml reserpine after 24 hrs. Put shortly: as §1
Experiment [4] has as its system Streptococcus suis. The experiment in a line: Antibacterial activity against Streptococcus suis ATCC 43765 after 24 hrs. The conditions noted are these: ATCC 43765, 24 h. Put shortly:
as §1

The test system of experiment [5] is Streptococcus suis. The experiment in a line: Antibacterial activity against Streptococcus suis BB1001 isolate after 24 hrs. In outline: as §1
Experiment [6] deals with Streptococcus suis. The experiment in a line: Antibacterial activity against Streptococcus suis BB1002 isolate after 24 hrs. Put shortly:
as §1

For experiment [7], the system named is Streptococcus suis. The experiment in a line: Antibacterial activity against Streptococcus suis BB1003 isolate after 24 hrs. In outline:
as §1

For experiment [8], the system named is Streptococcus suis. The experiment in a line: Antibacterial activity against Streptococcus suis BB1004 isolate after 24 hrs. In outline: as §1
The subject of experiment [9] is Streptococcus suis. The experiment in a line: Antibacterial activity against Streptococcus suis BB1005 isolate after 24 hrs. In outline:
as §1

Experiment [10] deals with Streptococcus suis. The experiment in a line: Antibacterial activity against Streptococcus suis BB1006 isolate after 24 hrs. In outline:
as §1

In experiment [11] the test system is Streptococcus suis. The experiment in a line: Antibacterial activity against Streptococcus suis BB1008 isolate after 24 hrs. In outline:
as §1

The subject of experiment [12] is Streptococcus suis. The experiment in a line: Antibacterial activity against Streptococcus suis BB1009 isolate after 24 hrs. Put shortly:
as §1

Experiment [13] relates to Streptococcus suis. The experiment in a line: Antibacterial activity against Streptococcus suis BB1010 isolate after 24 hrs. Put shortly: as §1
In experiment [14] the test system is Streptococcus suis. The experiment in a line: Antibacterial activity against Streptococcus suis BB1011 isolate after 24 hrs.
The subject of experiment [15] is Streptococcus suis. The experiment in a line: Antibacterial activity against Streptococcus suis BB1012 isolate after 24 hrs. In outline: as §1
The test system of experiment [16] is Streptococcus suis. The experiment in a line: Antibacterial activity against Streptococcus suis BB1013 isolate after 24 hrs. Put shortly: as §1
The subject of experiment [17] is Streptococcus suis. The experiment in a line: Antibacterial activity against Streptococcus suis BB1014 isolate after 24 hrs. Put shortly:
as §1

In experiment [18] the test system is Streptococcus suis. The experiment in a line: Antibacterial activity against Streptococcus suis BB1015 isolate after 24 hrs. Put shortly: as §1
The test system of experiment [19] is Streptococcus suis. The experiment in a line: Antibacterial activity against Streptococcus suis BB1016 isolate after 24 hrs. In outline: as §1
The subject of experiment [20] is Streptococcus suis. The experiment in a line: Antibacterial activity against Streptococcus suis BB1002 isolate in presence of 10 ug/ml reserpine after 24 hrs. In outline: as §1
In experiment [21] the test system is Streptococcus suis. The experiment in a line: Antibacterial activity against Streptococcus suis BB1003 isolate in presence of 10 ug/ml reserpine after 24 hrs. Put shortly: as §1
Experiment [22] relates to Streptococcus suis. The experiment in a line: Antibacterial activity against Streptococcus suis BB1004 isolate in presence of 10 ug/ml reserpine after 24 hrs. In outline: as §1
Experiment [23] relates to Streptococcus suis. The experiment in a line: Antibacterial activity against Streptococcus suis BB1005 isolate in presence of 10 ug/ml reserpine after 24 hrs. Put shortly: as §1
Experiment [24] deals with Streptococcus suis. The experiment in a line: Antibacterial activity against Streptococcus suis BB1006 isolate in presence of 10 ug/ml reserpine after 24 hrs. Put shortly: as §1
Experiment [25] concerns Streptococcus suis. The experiment in a line: Antibacterial activity against Streptococcus suis BB1007 isolate in presence of 10 ug/ml reserpine after 24 hrs. In outline:
as §1

Experiment [26] deals with Streptococcus suis. The experiment in a line: Antibacterial activity against Streptococcus suis BB1008 isolate in presence of 10 ug/ml reserpine after 24 hrs. In outline: as §1
For experiment [27], the system named is Streptococcus suis. The experiment in a line: Antibacterial activity against Streptococcus suis BB1009 isolate in presence of 10 ug/ml reserpine after 24 hrs. In outline:
(§2)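 Clinical swine S. suis isolates; MIC by microdilution, 37°C for 24 h, ciprofloxacin tested with reserpine added; MIC reported in μg/ml.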

Experiment [28] has as its system Streptococcus suis. The experiment in a line: Antibacterial activity against Streptococcus suis BB1010 isolate in presence of 10 ug/ml reserpine after 24 hrs. Put shortly:
as §2

For experiment [29], the system named is Streptococcus suis. The experiment in a line: Antibacterial activity against Streptococcus suis BB1011 isolate in presence of 10 ug/ml reserpine after 24 hrs. In outline: as §2
For experiment [30], the system named is Streptococcus suis. The experiment in a line: Antibacterial activity against Streptococcus suis BB1012 isolate in presence of 10 ug/ml reserpine after 24 hrs. Put shortly:
as §2

Experiment [31] deals with Streptococcus suis. The experiment in a line: Antibacterial activity against Streptococcus suis BB1013 isolate in presence of 10 ug/ml reserpine after 24 hrs. Put shortly: as §2
Experiment [32] concerns Streptococcus suis. The experiment in a line: Antibacterial activity against Streptococcus suis BB1014 isolate in presence of 10 ug/ml reserpine after 24 hrs. Put shortly:
as §2

The test system of experiment [33] is Streptococcus suis. The experiment in a line: Antibacterial activity against Streptococcus suis BB1015 isolate in presence of 10 ug/ml reserpine after 24 hrs. Put shortly:
as §2

The subject of experiment [34] is Streptococcus suis. The experiment in a line: Antibacterial activity against Streptococcus suis BB1016 isolate in presence of 10 ug/ml reserpine after 24 hrs. In outline: as §2
For experiment [35], the system named is Streptococcus suis. The experiment in a line: Antibacterial activity against Streptococcus suis BB1017 isolate in presence of 10 ug/ml reserpine after 24 hrs. In outline:
as §2

The subject of experiment [36] is Streptococcus suis. The experiment in a line: Antibacterial activity against Streptococcus suis BB1007 isolate after 24 hrs. In outline:
as §1

Converted amounts (≈) assume the structure as drawn. A value given as a limit tells only on which side of the number the result lay.

As a reminder, the MIC is the lowest concentration found to suppress growth. Consider `O=C(O)c1cn(C2CC2)c2cc(N3CCNCC3)c(F)cc2c1=O` [CIPROFLOXACIN], for which the MIC in [1] is 64 µg/mL (≈ 193 µM); in [2], 0.5 µg/mL; in experiment [3] it was 0.5 µg/mL; in experiment [4], 0.5 µg/mL (≈ 1.51 µM); in experiment [5] it was 0.5 µg/mL (≈ 1.51 µM); in [6], 0.5 µg/mL (≈ 1.51 µM). Besides, the MIC in experiment [7] amounted to 0.5 µg/mL (≈ 1.51 µM); in [8], 0.5 µg/mL (≈ 1.51 µM); in experiment [9] it was 0.5 µg/mL (≈ 1.51 µM); in experiment [10], 2 µg/mL (≈ 6.04 µM); in experiment [11] it was 64 µg/mL (≈ 193 µM); in [12], 32 µg/mL (≈ 96.6 µM). Also, the MIC stood at 32 µg/mL (≈ 96.6 µM) in experiment [13]; 16 µg/mL (≈ 48.3 µM) in experiment [14]; 32 µg/mL (≈ 96.6 µM) in experiment [15]; 64 µg/mL (≈ 193 µM) in experiment [16]; 64 µg/mL (≈ 193 µM) in experiment [17]; 32 µg/mL (≈ 96.6 µM) in [18]. The minimum inhibitory concentration (MIC) in experiment [19] was 32 µg/mL (≈ 96.6 µM); in experiment [20] it was 0.5 µg/mL; in experiment [21] it was 0.5 µg/mL; in experiment [22], 0.5 µg/mL; in experiment [23], 0.5 µg/mL; in experiment [24], 1 µg/mL. For the same compound, the minimal inhibitory concentration (MIC) in experiment [25] came out at 4 µg/mL; in experiment [26], 32 µg/mL; in experiment [27], 16 µg/mL; in experiment [28], 16 µg/mL; in experiment [29], 16 µg/mL; in experiment [30] it was 16 µg/mL. In addition, the MIC in experiment [31], in experiment [32], in experiment [33], in experiment [34] and in experiment [35] was 16 µg/mL throughout.
Regarding `CCN1CCN(c2cc3c(cc2F)c(=O)c(C(=O)O)cn3C2CC2)CC1` [ENROFLOXACIN], the MIC in [1] worked out at 16 µg/mL (≈ 44.5 µM); in [4], 0.5 µg/mL (≈ 1.39 µM); in experiment [5] it was 0.5 µg/mL (≈ 1.39 µM); in [6], 0.5 µg/mL (≈ 1.39 µM); in experiment [7], 0.5 µg/mL (≈ 1.39 µM); in experiment [8] it was 0.5 µg/mL (≈ 1.39 µM). Further, the MIC in [9] was found to be 0.25 µg/mL (≈ 0.696 µM); in [10], 1 µg/mL (≈ 2.78 µM); in [36] it was 4 µg/mL (≈ 11.1 µM); in experiment [11], 32 µg/mL (≈ 89 µM); in experiment [12], 16 µg/mL (≈ 44.5 µM); in [13], 32 µg/mL (≈ 89 µM). The MIC in experiment [14] amounted to 16 µg/mL (≈ 44.5 µM); in experiment [15], 8 µg/mL (≈ 22.3 µM); in experiment [16], 8 µg/mL (≈ 22.3 µM); in experiment [17], 16 µg/mL (≈ 44.5 µM); in experiment [18], 16 µg/mL (≈ 44.5 µM); in [19] it was 8 µg/mL (≈ 22.3 µM).
Turning to `C[C@H]1COc2c(N3CCN(C)CC3)c(F)cc3c(=O)c(C(=O)O)cn1c23.C[C@H]1COc2c(N3CCN(C)CC3)c(F)cc3c(=O)c(C(=O)O)cn1c23.O` [LEVOFLOXACIN], the minimal inhibitory concentration (MIC) in experiment [1] was 64 µg/mL; in experiment [4], 1 µg/mL; in [5], 1 µg/mL; in [6], 1 µg/mL; in experiment [7], 0.5 µg/mL; in experiment [8], 1 µg/mL. The minimum inhibitory concentration (MIC) in experiment [9] worked out at 0.5 µg/mL; in [10], 1 µg/mL; in [36], 2 µg/mL; in experiment [11], 16 µg/mL; in [12] it was 16 µg/mL; in [13], 32 µg/mL. For the same compound, the MIC is 16 µg/mL in experiment [14]; 16 µg/mL in [15]; 16 µg/mL in experiment [16]; 32 µg/mL in experiment [17]; 16 µg/mL in experiment [18]; 32 µg/mL in experiment [19].
With `CCn1cc(C(=O)O)c(=O)c2ccc(C)nc21` [NALIDIXIC ACID], the minimal inhibitory concentration (MIC) in experiment [1], in experiment [4], in experiment [5], in experiment [6], in experiment [7] and in [8] was over 64 µg/mL each time. The MIC in experiment [9], in experiment [10], in experiment [36], in [11], in [12] and in experiment [13] was over 64 µg/mL in each case. The MIC in [14], in experiment [15], in experiment [16], in experiment [17], in [18] and in [19] was over 64 µg/mL in each case.
For the compound `CCn1cc(C(=O)O)c(=O)c2cc(F)c(N3CCNCC3)cc21` [NORFLOXACIN], the MIC in experiment [1] is over 64 µg/mL; in [4], 4 µg/mL (≈ 12.5 µM); in experiment [5] it was 2 µg/mL (≈ 6.26 µM); in [6], 2 µg/mL (≈ 6.26 µM); in experiment [7], 4 µg/mL (≈ 12.5 µM); in experiment [8] it was 2 µg/mL (≈ 6.26 µM). The MIC was 4 µg/mL (≈ 12.5 µM) in experiment [9]; 32 µg/mL (≈ 100 µM) in experiment [10]; 16 µg/mL (≈ 50.1 µM) in experiment [36]; over 64 µg/mL in experiment [11]; 32 µg/mL (≈ 100 µM) in experiment [12]; over 64 µg/mL in experiment [13]. The MIC in [14] is 32 µg/mL (≈ 100 µM); in [15], over 64 µg/mL; in [16], over 64 µg/mL; in experiment [17], over 64 µg/mL; in experiment [18], over 64 µg/mL; in [19] it was over 64 µg/mL.

The values are drawn from ChEMBL document CHEMBL1142180, “First characterization of fluoroquinolone resistance in Streptococcus suis” (2007).
